Data from PMC4048812 (The Biochemical journal, 2013).
Several values for one entry are separate records, joined by “and”; a condition that tells them apart may be missing. Equal values may be shown once. Entries after “also recorded” stand apart in the source; their conditions may differ. Each block holds one compound with its values, some of them ahead of it. Where no end group is shown, it is not given here.

What was measured:
EGFR [1] = conditions: ref [16],[17]; cited from earlier work
[2] = system: wild type EGFR kinase domain; assay: Transmission electron microscopy with wild type EGFR kinase domain; conditions: TEM
Summary of the method: (§1)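 Test peptide at varied concentrations, without or with 2 μM wild-type or I682Q His-tagged EGFR kinase domain (residues 672-998), in 10 mM Tris pH 7.5, 20 mM NaCl, 0.02% v/v polysorbate 20. Samples were incubated about 10 min at room temperature, then adsorbed onto Formvar carbon-coated copper grids. Grids were negatively stained with three applications of 1% w/v uranyl acetate and imaged by transmission electron microscopy.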

V924R EGFR kinase domain = assay: Enzyme-coupled kinase assay, V924R mutant alone; format: biochemical; conditions: 2 μM kinase domain; titration of Peptide C; 500 μM ATP; pH 7.5; room temperature
Summary of the method: (§2)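 Spectrophotometric enzyme-coupled kinase assay using N-terminally His6-tagged EGFR kinase domain (residues 672-998); mutants were made by site-directed mutagenesis and sequence-confirmed. Total kinase domain was 2 μM, with 1 μM of each mutant when paired. The test peptide substrate was titrated with 500 μM ATP in 10 mM MgCl2, 20 mM Tris pH 7.5 at room temperature. Specific rates came from at least triplicates; for pairs, Hill coefficients came from variable-slope log(agonist)-response fits.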

[3] = Transmission electron microscopy of Peptide C alone; format: physicochemical; conditions: 20, 40 and 80 μM, TEM
Summary of the method: as §1

[4] = Dynamic light scattering of Peptide C; format: physicochemical; conditions: DLS, 25° C
Summary of the method: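 Test peptide at 1 mM, prepared in water, in 20 mM NaCl, or in assay buffer (15 mM Tris pH 7.5, 0.02% v/v polysorbate 20, 20 mM NaCl). DLS was run at 25° C with a 60 mW laser at 15% power and a 90° detection angle. Buffer components were filtered beforehand; the peptide itself was not filtered.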

[5] = molecular target: I682Q and V924R EGFR kinase domains (Homo sapiens, UniProt P00533, V948R); assay: Enzyme-coupled kinase assay, pair I682Q and V924R; format: biochemical; conditions: 1 μM each
Summary of the method: as §2

[6] = molecular target: I682Q/D813N and V924R EGFR kinase domains (Homo sapiens, UniProt P00533, V948R); assay: Enzyme-coupled kinase assay, pair I682Q/D813N and V924R; format: biochemical; conditions: I682Q/D813N with V924R, 1 μM each; minimum of three replicates
Summary of the method: as §2

[7] = molecular target: EGFR kinase domain (residues 672-998) (Homo sapiens, UniProt P00533); assay: Enzyme-coupled kinase assay, wild type EGFR kinase domain; format: biochemical
EGFR [8] = conditions: reported value, cited from earlier work
EGFR kinase domain [9] = molecular target: T1, EGFR kinase domain (Homo sapiens, UniProt P00533); assay: Immunoblot analysis of EGFR kinase domain autophosphorylation; format: biochemical; conditions: 0-60 μM Peptide C; 800 nM EGFR kinase domain; 500 μM ATP; pH 7.5; 1 minute; room temperature; minimum of three replicates
I682Q EGFR kinase domain [10] = assay: Transmission electron microscopy with I682Q EGFR kinase domain; conditions: different concentrations of Peptide C; 2 μM I682Q EGFR kinase domain; TEM
Summary of the method: as §1

I682Q EGFR kinase domain [11] = assay: Enzyme-coupled kinase assay, I682Q mutant alone; format: biochemical; conditions: 2 μM kinase domain; titration of Peptide C; 500 μM ATP; pH 7.5; room temperature
Summary of the method: as §2

EGFR kinase domain [12] = molecular target: T1, EGFR kinase domain; assay: Radiometric kinase assay of Tail Peptide A phosphorylation; format: biochemical
Summary of the method: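 Buffer was 15 mM Tris pH 7.5, 0.02% v/v polysorbate 20, 10 mM MgCl2. A non-phosphorylatable test peptide (substrate Tyr→Ala) was added at varied concentrations. After 10 min at room temperature, reactions were quenched with 0.5% v/v phosphoric acid, spotted on phosphocellulose filters, washed, and scintillation-counted (four replicate filters).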

[13] = Peptide C (2 μM EGFR) vs Tyrsub (8 μM EGFR)

Compound: poly-arginine
aggregation and activation of EGFR (EGFR [1]): can aggregate and activate EGFR in an apparently cooperative manner

Compound: poly-lysine
aggregation and activation of EGFR (EGFR [1]): can aggregate and activate EGFR in an apparently cooperative manner

Compound: protamine
aggregation and activation of EGFR (EGFR [1]): can aggregate and activate EGFR in an apparently cooperative manner

Compound: RAHEEIYHFFFAKKK [Peptide C]
small, dispersed EGFR aggregates ([2]; 20 μM Peptide C, 2 μM EGFR kinase domain): also observed
small, dispersed EGFR aggregates ([2]; 80 μM Peptide C, 2 μM EGFR kinase domain): not observed
fibrils and globular aggregates with EGFR kinase domain ([2]; 20 and 80 μM Peptide C, 2 μM EGFR kinase domain, about 10 minutes): forms fibrils in the presence of EGFR; also recorded: Fibrils similar to those formed by Peptide C alone as well as globular aggregates localized near the fibrils are observed
fibril edges with EGFR kinase domain ([2]; Peptide C with 2 μM EGFR kinase domain): the fibril edges are less defined; also recorded: appear less crisp
activating properties with V924R alone (V924R EGFR kinase domain): entirely abrogated
fibril length ([3]; 10 mM Tris, pH 7.5, 20 mM NaCl, 0.02% polysorbate 20): several hundreds
dependence of fibril morphology on concentration [3]: appears to be independent of Peptide C concentration
globular aggregates [3]: Globular aggregates closely associated with the fibrils are also observed
aggregation ([4]; 1 mM in 20 mM sodium chloride): aggregation to an intermediate degree between the aqueous solution and the buffered samples
aggregation ([4]; 1 mM in water): limited aggregation
hydrodynamic radius ([4]; 1 mM in water, polydisperse distribution): 1-10 nm
catalysis relative to wild type kinase domain ([5]; I682Q and V924R combined, 500 μM ATP, pH 7.5, room temperature): about 60%
Hill coefficient (nH) ([5]; I682Q with V924R, minimum of three replicates): ~ 3.0
Hill coefficient (nH) [6]: ~ 2.5
kcat, fold higher than for Tail Peptide A ([7]; Peptide C (2 μM EGFR) vs Tail Peptide A (8 μM EGFR)): roughly eight
catalytic efficiency (kcat/KM), fold higher than for Tyrsub [7, 13]: ~760 fold
kcat, fold higher than for Tyrsub [7, 13]: roughly eight
Hill coefficient (nH) ([7]; wild type kinase domain, 2 μM, 500 μM ATP, pH 7.5, room temperature, Hill equation fit, minimum of three replicates): ~ 2.8 and ~3
Km (EGFR [8]; ref [5],[9]): 128 µM
catalytic efficiency, kcat/KM, fold higher than for Tail Peptide A (EGFR [8]; ref [9]): ~ 26 fold
Tyr-845 phosphorylation (EGFR kinase domain [9]): increases in a dose-dependent manner
Tyr-974 phosphorylation (EGFR kinase domain [9]): same dose-dependent increase in phosphorylation
Tyr-992 phosphorylation (EGFR kinase domain [9]): same dose-dependent increase in phosphorylation
appearance with I682Q EGFR kinase domain compared with wild type (I682Q EGFR kinase domain [10]): appear indistinguishable from wild type
activating properties with I682Q alone (I682Q EGFR kinase domain [11]): entirely abrogated

Compound: CCCCCCCCCCCCC/C=C/[C@@H](O)[C@@H](N)CO [sphingosine]
aggregation and activation of EGFR (EGFR [1]): can aggregate and activate EGFR in an apparently cooperative manner

EC50 (EGFR kinase domain [12]): 45 µM
Compound: RAHEEIAHFFFAKKK [Peptide C variant]
